In the library only some 4.2% were active in any assay of this set; here they are far more common.
Fh CTSL1 inh: Fasciola hepatica cathepsin L1 inhibitors, primary screen, counter-screen for PFM18AAP inhibitor project, biochemical, QFRET, fluorogenic peptide substrate. recombinant F. hepatica cathepsin L1, Z-Leu-Arg-MCA fluorescence. inhibition, % at 5.96 µM. actives 0.49% (n = 300,000). AID 1906, 2009;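 active means inhibition above the mean of all tested compounds plus 3 SD, set per screening campaign, cut at about 17% in these data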;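 further: 0% = plate median of test compound wells and 100% = 1 µM Z-Phe-Ala-diazomethylketone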
HDAC3 inhib: HDAC3 deacetylase inhibitors, primary screen, biochemical, fluorescence, cell-free homogeneous; Histone deacetylase 3 (Homo sapiens), O15379; actives 0.15% (n = 320,000); recombinant HDAC3, fluorogenic peptide/trypsin coupled; inhibition, % at 8.3 µM; in the data active means inhibition above about 26%, passing the limit was not always enough
M18AAP inhibitor: PfM18AAP inhibitors, malaria aminopeptidase, primary screen, biochemical, QFRET, recombinant enzyme. M18 aspartyl aminopeptidase (Plasmodium falciparum 3D7). H-Glu-NHMec fluorogenic cleavage. inhibition, % at 7.35 µM. actives 1.2% (n = 290,000);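 active means inhibition above the campaign mean inhibition over all tested compounds plus 3 SD, cut at about 28% in these data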;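 further: 0% = plate median of test compound wells and 100% = 2 mM ZnCl2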
AHR activator: AHR activators, primary screen, cell-based, luminescence, luciferase reporter, human; actives 2.5% (n = 320,000); AHR-responsive luciferase reporter cells; Aryl hydrocarbon receptor (Homo sapiens), P35869; activation, % at 5 µM; in the data active means activation above about 47%;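 further: 0% = vehicle wells and 100% = reference agonist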
Target sequence (P35869 whole entry, looked up): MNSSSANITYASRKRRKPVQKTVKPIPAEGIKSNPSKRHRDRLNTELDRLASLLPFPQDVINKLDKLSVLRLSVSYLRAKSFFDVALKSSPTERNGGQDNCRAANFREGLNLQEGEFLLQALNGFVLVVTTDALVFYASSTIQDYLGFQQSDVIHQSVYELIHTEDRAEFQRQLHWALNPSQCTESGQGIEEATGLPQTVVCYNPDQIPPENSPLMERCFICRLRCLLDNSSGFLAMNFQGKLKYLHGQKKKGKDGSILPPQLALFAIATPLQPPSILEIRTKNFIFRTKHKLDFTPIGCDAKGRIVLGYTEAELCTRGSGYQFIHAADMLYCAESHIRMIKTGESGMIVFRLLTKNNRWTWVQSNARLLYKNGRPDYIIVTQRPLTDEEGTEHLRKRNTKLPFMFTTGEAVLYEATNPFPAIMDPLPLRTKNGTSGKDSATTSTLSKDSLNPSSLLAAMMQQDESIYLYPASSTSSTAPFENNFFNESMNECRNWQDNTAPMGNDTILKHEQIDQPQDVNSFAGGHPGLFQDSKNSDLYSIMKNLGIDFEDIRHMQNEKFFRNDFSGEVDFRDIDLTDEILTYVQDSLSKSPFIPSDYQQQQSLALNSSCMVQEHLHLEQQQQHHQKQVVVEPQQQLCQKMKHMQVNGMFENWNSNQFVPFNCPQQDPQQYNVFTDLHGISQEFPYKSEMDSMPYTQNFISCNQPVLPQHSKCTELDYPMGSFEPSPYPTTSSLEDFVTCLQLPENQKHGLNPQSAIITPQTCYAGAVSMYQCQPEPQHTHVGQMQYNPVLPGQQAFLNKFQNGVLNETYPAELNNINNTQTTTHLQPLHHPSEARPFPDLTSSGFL
GAA850 FXN act: FXN promoter activators, primary screen, cell-based, luciferase luminescence, HEK293 lucGAA850; HEK293 lucGAA850 FXN promoter luciferase reporter, 24 h; percent of 10 µM SAHA response; activation, % at 6 µM; actives 0.56% (n = 360,000); AID 540364, 2011;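 active means activation above the average of all compounds screened plus 3 SD, cutoff fixed separately per campaign, cut at about 7.5% in these data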;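 further: 0% = DMSO wells and 100% = 10 µM SAHA wells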
SENP1 inh: human SENP1 catalytic domain inhibitors, primary screen, biochemical, FRET, uHTS; recombinant SENP1 catalytic domain, CyPet-SUMO1-YPet FRET cleavage; inhibition, % at 10 µM; AID 624204, 2012; actives 0.21% (n = 360,000);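 active means inhibition at least 30% at 10 µM, raw YFP signal under a set limit, fluorescence ratio 0.5 to 1.5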;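 further: 0% = enzyme with DMSO and 100% = no enzyme wells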
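Compound: 10 µM single point, 0.5% DMSO; Test system: hSENP1 catalytic domain, recombinant; Timing: 50 min reaction at room temperature; Technique: FRET, CFP and YFP emission; Control set: no-enzyme wells low, DMSO-plus-enzyme wells high control.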
* = called active by the depositor.

For Cc1cccc(NC(=S)/N=C(\N)Nc2nc(C)c3ccccc3n2)c1 the results were Fh CTSL1 inh 0.4, HDAC3 inhib -3.4, M18AAP inhibitor -1.2, AHR activator 69.2*, GAA850 FXN act -0.7 and SENP1 inh -2.2.
For O=C(O)CCN=CC1=C(O)CC(c2ccccc2)CC1=O (centres undefined) the results were Fh CTSL1 inh 7.8, HDAC3 inhib 10.0, M18AAP inhibitor -0.7, AHR activator -1.4, GAA850 FXN act 0.7 and SENP1 inh 1.9.
`O=C(C[n+]1cccc2ccccc21)c1ccccc1` gave Fh CTSL1 inh -1.3, HDAC3 inhib 0.2, M18AAP inhibitor 4.2, AHR activator 33.6, GAA850 FXN act 4.8 and SENP1 inh 11.8.
Screening CC(C)(C)N(Cc1ccccc1)C(=O)COC(=O)c1cccc([N+](=O)[O-])c1 returned Fh CTSL1 inh -4.7, HDAC3 inhib 6.3, M18AAP inhibitor 4.6, AHR activator -0.2, GAA850 FXN act -0.6 and SENP1 inh -0.9.
Screening Cn1nccc1C(=O)Oc1cccc(/C=N/NC(=O)c2ccccc2O)c1 returned Fh CTSL1 inh -2.2, HDAC3 inhib 15.9, M18AAP inhibitor 8.7, AHR activator 69.5*, GAA850 FXN act 0.7 and SENP1 inh 2.5.
Screening Nc1cc(OC(=O)c2ccco2)nn1S(=O)(=O)c1ccc(F)cc1 returned Fh CTSL1 inh -29.0, HDAC3 inhib 85.3*, M18AAP inhibitor 19.3, AHR activator 4.2, GAA850 FXN act -1.3 and SENP1 inh -1.0.
CCC(=O)Oc1oc(-c2ccccc2)nc1C=Nc1ccc(C)cc1 was read as Fh CTSL1 inh 26.5*, HDAC3 inhib 12.2, M18AAP inhibitor 1.3, AHR activator 3.8, GAA850 FXN act -0.5 and SENP1 inh -11.3.
Screening CCOC(=O)c1[nH]c(=O)[nH]c1CSc1nc(C)cc(C)n1 returned Fh CTSL1 inh 0.8, HDAC3 inhib 1.4, M18AAP inhibitor 24.0, AHR activator 48.4*, GAA850 FXN act -0.8 and SENP1 inh 1.9.
For COc1ccc(OC)c(NC(=O)c2ccc(Cl)cc2)c1 the results were Fh CTSL1 inh 48.8*, HDAC3 inhib -3.5, M18AAP inhibitor -5.8, AHR activator 18.3, GAA850 FXN act 3.1 and SENP1 inh 1.5.
For Cc1ccc2[nH]c(O)c(N=Nc3ccccc3C)c2c1 the results were Fh CTSL1 inh 0.3, HDAC3 inhib -5.3, M18AAP inhibitor 6.2, AHR activator 14.6, GAA850 FXN act 1.0 and SENP1 inh 16.1.
O=C1OC(c2ccccc2)=NC12CC2c1ccc(Cl)cc1 (centres undefined) was read as Fh CTSL1 inh 20.8*, HDAC3 inhib 1.4, M18AAP inhibitor -5.1, AHR activator -0.9, GAA850 FXN act 3.0 and SENP1 inh -0.7.
Screening N#Cc1cccnc1Nc1ccc(Cl)cc1 returned Fh CTSL1 inh 0.6, HDAC3 inhib -8.7, M18AAP inhibitor -2.3, AHR activator 54.6*, GAA850 FXN act 1.0 and SENP1 inh 1.4.
For CC(C)CC1Nc2ccc(C(=O)NCc3ccc4c(c3)OCO4)cc2NC1=O (centres undefined) the results were Fh CTSL1 inh -6.0, HDAC3 inhib -2.8, M18AAP inhibitor 28.7*, AHR activator 3.2, GAA850 FXN act -1.8 and SENP1 inh -1.0.
For Cc1cccc(NC(=O)COC(=O)c2cccc3c2C(=O)c2ccccc2C3=O)c1C the results were Fh CTSL1 inh 3.7, M18AAP inhibitor -6.6, AHR activator 39.3, GAA850 FXN act -0.2 and SENP1 inh -2.7.
For Cc1ccc2nc3ccc(N4CCCCCCC4)nn3c(=O)c2c1 the results were Fh CTSL1 inh 6.4, HDAC3 inhib 1.2, M18AAP inhibitor -8.3, AHR activator -3.2, GAA850 FXN act 1.2 and SENP1 inh -68.0.
`COc1ccc(OC)c(CCNC(=O)CC2Oc3ccccc3NC2=O)c1` (centres undefined) gave Fh CTSL1 inh -0.3, HDAC3 inhib 9.8, M18AAP inhibitor -10.8, AHR activator 52.3*, GAA850 FXN act 0.1 and SENP1 inh -1.3.
COC(=O)[C@]1(CC(C)C)N[C@H](c2ccc(-c3ccc(F)cc3)cc2)[C@@H]2C(=O)N(C)C(=O)[C@@H]21 was read as Fh CTSL1 inh 2.3, HDAC3 inhib inconclusive, AHR activator 2.2, GAA850 FXN act -2.0 and SENP1 inh 0.3.
For CCOC(=O)c1c(C)oc2c1c(CN1CCN(CCO)CC1)c(O)c1ccccc12 the results were M18AAP inhibitor 6.3, GAA850 FXN act 3.4 and SENP1 inh -2.4.
Screening CCCS(=O)(=O)N1CCN(Cc2ccc3c(c2)c2ccccc2n3CC)CC1 returned Fh CTSL1 inh 1.3, HDAC3 inhib -6.9, M18AAP inhibitor 2.5, AHR activator 2.9, GAA850 FXN act 0.8 and SENP1 inh 0.6.
`CC(C)NC(=S)N(C)C1(c2ccccc2Cl)CCCCC1=O` (centres undefined) gave Fh CTSL1 inh 3.6, HDAC3 inhib 3.0, M18AAP inhibitor -4.2, AHR activator -0.3, GAA850 FXN act 2.7 and SENP1 inh 1.3.
`COc1ccccc1Nc1cc(C(=O)N2CCc3ccccc3C2)c2ccccc2n1` gave Fh CTSL1 inh 0.9, HDAC3 inhib -0.6, M18AAP inhibitor -14.9 and AHR activator 63.6*.
Nc1ccc2c(c1Cl)C(=O)c1ccc(N)c(Cl)c1C2=O was read as M18AAP inhibitor 3.2, GAA850 FXN act 8.4* and SENP1 inh 23.8.
For CC1(C(=O)NCc2ccccc2)CCC(=O)N1CCOc1ccccc1 (centres undefined) the results were SENP1 inh -0.1.
CN(C)CCN(C(=O)/C=C/c1cccs1)c1nc2c(F)cc(F)cc2s1 was read as Fh CTSL1 inh 2.1, M18AAP inhibitor 1.4, AHR activator 66.1*, GAA850 FXN act -0.8 and SENP1 inh 5.2.
Screening Cn1c(=O)n(C)c2cc(NC(=O)c3ccc(F)cc3)c(Br)cc21 returned Fh CTSL1 inh -3.6, HDAC3 inhib 1.6, M18AAP inhibitor 3.3, AHR activator -9.2, GAA850 FXN act 1.4 and SENP1 inh 0.0.
Screening COc1cnc(-c2ccccc2)nc1Oc1ccc(Cl)cc1C returned Fh CTSL1 inh 18.6*, HDAC3 inhib -4.5, M18AAP inhibitor -4.7, AHR activator 7.2, GAA850 FXN act -1.1 and SENP1 inh 0.7.
COc1ccc(N=Cc2nc(-c3ccccc3)oc2OC(=O)c2ccccc2)cc1 was read as Fh CTSL1 inh 22.0*, HDAC3 inhib 2.2, M18AAP inhibitor -0.1, AHR activator 23.9, GAA850 FXN act 5.2 and SENP1 inh -36.3.
C[C@H]1CN([C@@H](C)CO)C(=O)c2cccc(NC(=O)Nc3ccc(C(F)(F)F)cc3)c2O[C@@H]1CN(C)C(=O)Nc1ccc(F)cc1 was read as HDAC3 inhib 35.3*, AHR activator 0.5, GAA850 FXN act -4.9 and SENP1 inh -0.4.

From PubChem
